Test results: ChEMBL document CHEMBL1157580, “Interaction of (benzylidene-hydrazono)-1,4-dihydropyridines with beta-amyloid, acetylcholine, and butyrylcholine esterases” (Bioorg Med Chem, 2010)
Active and inactive are the calls of the source. The calls are words filed in the database; no cut-off is given here.

Columns and labels:
[1] = Octanol-water partition coefficient, log P at pH 7.4 by RP-HPLC; assay type: physicochemical
Method in brief: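 Reversed-phase HPLC on an endcapped RP18 column (5 µm). Eluent methanol/phosphate buffer pH 7.4 (70/30) with 0.02% N,N-dimethylhexylamine, 1.0 ml flow. Analytes at 4 µg/ml in methanol, run in duplicate. Capacity factors converted to log P through a calibration against 2-phenylethanol, benzene, dimethylaniline, toluene, biphenyl and anthracene.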

Acetylcholinesterase = Acetylcholinesterase (Electrophorus electricus, UniProt O42275); assay: Inhibition of electric eel AChE by modified Ellman's method
Method in brief: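 Ellman-based assay. IC50 is the concentration giving 50% loss of AChE activity, reported as mean ± SEM from n = 3-6 experiments.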

Cholinesterase = Cholinesterase (Equus caballus, UniProt P81908); assay: Inhibition of horse serum BuChE by modified Ellman's method
[2] = Induction of fibril destruction of amyloid beta (1-40) catalytic domain containing HHQKLVFFAED sequence by modified thioflavin T assay
[3] = Inhibition of fibril formation of amyloid beta (1-40) catalytic domain containing HHQKLVFFAED sequence by thioflavin T assay
[4] = Inhibition of fibril formation of amyloid beta (1-40) catalytic domain containing HHQKLVFFAED sequence at 0.5 mM by thioflavin T assay
[5] = Inhibition of amyloid beta (1-40) fibril formation by thioflavin T formation assay
Method in brief: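 HFIP-pretreated Aβ film taken up in DMSO as a 2 mM stock, stored at -20 °C for at most three days. Diluted to 100 µM final peptide in 25 mM NaH2PO4, 120 mM NaCl, 3 µM thioflavin T, 0.02% NaN3, pH 7.4. Inhibitors at 0.005–0.5 mM. Incubated at 37 °C. Fluorescence read at excitation 450 nm, emission 482 nm.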

[6] = Dissociation constant, pKa at pH 7.4; assay type: physicochemical
Method in brief: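 Potentiometric titration: compound dissolved in 0.15 M KCl for constant ionic strength, with 30% dioxane or 80% methanol as co-solvent modifier. pH brought to 1.8 with 0.5 M HCl, then titrated with 0.5 M KOH. Dissociation constants determined at several modifier levels and pKa obtained by extrapolation of the calibration line. Electrode calibrated by blank titrations of 0.15 M KCl.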

[7] = Partition coefficient, log P at pH 5 by shake flask method; assay type: physicochemical; conditions: octanol/water
Method in brief: (§1)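 Shake flask with octanol and phosphate buffer at the stated pH, each phase pre-saturated with the other overnight. Compound at 10^-5 mol/l in buffer-saturated octanol, absorbance (A0) read between 314 and 360 nm. Equal volumes shaken 4 h at 37 °C, left overnight, then centrifuged. Aqueous-layer absorbance (A1) read; log P = log((A0−A1)/A1).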

[8] = Partition coefficient, log P at pH 6 by shake flask method; assay type: physicochemical; conditions: octanol/water; method in brief: as §1
[9] = Partition coefficient, log P at pH 7 by shake flask method; assay type: physicochemical; conditions: octanol/water; method in brief: as §1
[10] = Partition coefficient, log P at pH 7.4 by shake flask method; assay type: physicochemical; conditions: octanol/water; method in brief: as §1

Cholinesterase, sequence (P81908 whole entry, the tested form may be a part): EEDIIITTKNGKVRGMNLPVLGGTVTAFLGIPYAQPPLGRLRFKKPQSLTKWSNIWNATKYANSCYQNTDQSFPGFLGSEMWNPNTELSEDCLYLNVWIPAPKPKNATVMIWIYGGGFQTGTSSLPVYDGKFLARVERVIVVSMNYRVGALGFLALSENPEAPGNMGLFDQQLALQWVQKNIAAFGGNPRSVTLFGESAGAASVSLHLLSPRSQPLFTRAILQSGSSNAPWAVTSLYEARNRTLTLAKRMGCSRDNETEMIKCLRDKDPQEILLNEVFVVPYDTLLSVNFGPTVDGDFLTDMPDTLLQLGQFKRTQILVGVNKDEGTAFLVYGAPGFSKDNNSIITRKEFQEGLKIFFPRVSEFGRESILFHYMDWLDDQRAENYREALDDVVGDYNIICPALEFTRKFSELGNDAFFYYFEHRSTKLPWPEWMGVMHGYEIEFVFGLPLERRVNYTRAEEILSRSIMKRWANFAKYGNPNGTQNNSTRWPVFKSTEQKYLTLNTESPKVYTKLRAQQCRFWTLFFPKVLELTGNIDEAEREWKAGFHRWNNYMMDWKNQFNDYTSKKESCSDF
Acetylcholinesterase, sequence (O42275 whole entry): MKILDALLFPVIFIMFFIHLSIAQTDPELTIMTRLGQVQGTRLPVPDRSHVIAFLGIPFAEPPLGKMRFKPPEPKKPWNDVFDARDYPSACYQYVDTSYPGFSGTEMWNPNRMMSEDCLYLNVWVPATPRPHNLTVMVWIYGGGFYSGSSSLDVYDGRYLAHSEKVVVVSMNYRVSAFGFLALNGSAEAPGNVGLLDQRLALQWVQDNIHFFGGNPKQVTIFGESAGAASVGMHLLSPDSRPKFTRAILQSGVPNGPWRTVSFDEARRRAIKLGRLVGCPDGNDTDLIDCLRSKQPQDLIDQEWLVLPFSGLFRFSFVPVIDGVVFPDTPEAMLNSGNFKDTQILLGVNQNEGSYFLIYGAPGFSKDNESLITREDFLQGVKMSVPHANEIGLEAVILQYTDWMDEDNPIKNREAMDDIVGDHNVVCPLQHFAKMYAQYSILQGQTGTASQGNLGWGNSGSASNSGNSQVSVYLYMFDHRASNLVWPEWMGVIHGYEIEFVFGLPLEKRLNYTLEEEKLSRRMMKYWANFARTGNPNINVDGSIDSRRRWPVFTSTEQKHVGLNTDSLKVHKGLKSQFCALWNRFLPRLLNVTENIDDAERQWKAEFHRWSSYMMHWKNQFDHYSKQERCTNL

Clc1cccc(Cl)c1/C=N/N=c1ccn(Cc2ccccc2)cc1
logP [1]: 3.5 | IC50 (Acetylcholinesterase): 17.4 µM | IC50 (Cholinesterase): 8 µM | Activity [2]: Dose-dependent effect

Clc1cccc(Cl)c1/C=N/N=c1ccn(CCc2ccccc2)cc1
logP [1]: 3.9 | IC50 (Acetylcholinesterase): 56.7 µM | IC50 (Cholinesterase): 9 µM | inhibition [3]: Dose-dependent effect | Activity [2]: Dose-dependent effect

Cn1ccc(=N/N=C/c2c(Cl)cccc2Cl)cc1
logP [1]: 3.4 | IC50 (Acetylcholinesterase): 739 µM | IC50 (Cholinesterase): 11 µM | inhibition [4]: 60% | Activity [2]: inactive

Nc1ccc(O)cc1 [4-AMINOPHENOL]
IC50 [5]: 90 µM | IC50 [3]: 83 µM

Clc1cccc(Cl)c1CO/N=C/c1cc[n+](CCC[n+]2ccc(/C=N/OCc3c(Cl)cccc3Cl)cc2)cc1.[Br-].[Br-]
logP [1]: 0.65 | IC50 (Acetylcholinesterase): 0.34 µM | IC50 (Cholinesterase): 1.83 µM | inhibition [5]: Active | inhibition [3]: Active

Clc1cccc(Cl)c1CO/N=C/C1CCN(CCCc2ccccc2)CC1
pKa [6]: 7.1 | logP [1]: 3.6 | IC50 (Acetylcholinesterase): 19.1 µM

Clc1cccc(Cl)c1/C=N/N=c1ccn(Cc2c(Cl)cccc2Cl)cc1
logP [1]: 4 | logD [7]: 0.8 | logD [8]: 1.5 | logD [9]: 2.2 | logD [10]: 3.4 | IC50 (Acetylcholinesterase): 6.4 µM | inhibition [5]: Active | Activity [2]: Dose-dependent effect

Clc1cccc(Cl)c1CON=C1CCN(CCCc2ccccc2)CC1
pKa [6]: 5.7 | logP [1]: 4.3 | IC50 (Acetylcholinesterase): 12 µM | IC50 (Cholinesterase): > 100 µM

Clc1cccc(Cl)c1/C=N/N=c1ccn(CCCc2ccccc2)cc1
pKa [6]: 8.7 | logP [1]: 3.7 | logD [7]: 0.7 | logD [8]: 0.9 | logD [9]: 1.3 | logD [10]: 3.2 | IC50 (Acetylcholinesterase): 5.66 µM | IC50 (Cholinesterase): 10 µM | inhibition [5]: Active | inhibition [3]: Dose-dependent effect | Activity [2]: Dose-dependent effect

Clc1cccc(Cl)c1CO/N=C/c1cc[n+](CCCc2ccccc2)cc1
IC50 (Acetylcholinesterase): 0.18 µM | IC50 (Cholinesterase): 2.78 µM | inhibition [5]: Active | inhibition [3]: Active
